Reference: ChEMBL document CHEMBL1140914, “Synthesis and in vitro and in vivo evaluation of 18F-labeled positron emission tomography (PET) ligands for imaging the vesicular acetylcholine transporter” (J Med Chem, 2009)

Columns and labels:
[1] = Displacement of [3H]DTG from sigma2 receptor in rat liver membrane; assay type: cell membranes
Outline: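 Rat liver membrane homogenate (~300 μg protein) incubated 2 h at room temperature with ~5 nM [3H]DTG plus 1 μM (+)-pentazocine to mask σ1 sites. Haloperidol 10 μM defines nonspecific binding. Filtered and counted.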

[2] = Drug uptake in Sprague-Dawley rat fat at 25 to 35 uCi, iv after 30 mins postinjection by […]; assay type: ADME, organism-based, Adipose tissue; conditions: in vivo, 0.5 h
Outline: (§1)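 Mature male Sprague-Dawley rats (250–400 g) under 2–3% isoflurane got 25–35 μCi tracer in 100–150 μL saline via tail vein. Groups of at least 4 were euthanized at 5 min, 30 min, 1 h or 2 h. Brain was dissected into regions, and tissues were weighed and gamma counted against an injectate standard. Values are %ID/g, mean ± SD.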

[3] = system: Heart; experiment: Drug uptake in Sprague-Dawley rat heart at 25 to 35 uCi, iv after 1 hr postinjection by […]; assay type: ADME, organism-based; conditions: in vivo; outline: as §1
[4] = system: Lung; experiment: Drug uptake in Sprague-Dawley rat lung at 25 to 35 uCi, iv after 1 hr postinjection by […]; assay type: ADME, organism-based; conditions: in vivo; outline: as §1
[5] = system: Bone; experiment: Drug uptake in Sprague-Dawley rat bone at 25 to 35 uCi, iv after 2 hrs postinjection by […]; assay type: ADME, organism-based, Bone element; conditions: in vivo; outline: as §1
[6] = system: Kidney; experiment: Drug uptake in Sprague-Dawley rat kidney at 25 to 35 uCi, iv after 2 hrs postinjection by […]; assay type: ADME, organism-based; conditions: in vivo; outline: as §1
[7] = system: Lung; experiment: Drug uptake in Sprague-Dawley rat lung at 25 to 35 uCi, iv after 2 hrs postinjection by […]; assay type: ADME, organism-based; conditions: in vivo; outline: as §1
[8] = system: Liver; experiment: Drug uptake in Sprague-Dawley rat liver at 25 to 35 uCi, iv after 30 mins postinjection by […]; assay type: ADME, organism-based; conditions: in vivo, 0.5 h; outline: as §1
[9] = system: Brain; experiment: Drug uptake in Sprague-Dawley rat brain at 25 to 35 uCi, iv after 2 hrs postinjection by […]; assay type: ADME, organism-based; conditions: in vivo; outline: as §1
[10] = Drug uptake in Sprague-Dawley rat fat at 25 to 35 uCi, iv after 1 hr postinjection by […]; assay type: ADME, organism-based, Adipose tissue; conditions: in vivo; outline: as §1
[11] = system: Lung; experiment: Drug uptake in Sprague-Dawley rat lung at 25 to 35 uCi, iv after 5 mins postinjection by […]; assay type: ADME, organism-based; conditions: in vivo; outline: as §1
[12] = system: Kidney; experiment: Drug uptake in Sprague-Dawley rat kidney at 25 to 35 uCi, iv after 5 mins postinjection by […]; assay type: ADME, organism-based; conditions: in vivo; outline: as §1
[13] = system: Muscle tissue; experiment: Drug uptake in Sprague-Dawley rat muscle at 25 to 35 uCi, iv after 2 hrs postinjection by […]; assay type: ADME, organism-based; conditions: in vivo; outline: as §1
[14] = system: Bone; experiment: Drug uptake in Sprague-Dawley rat bone at 25 to 35 uCi, iv after 30 mins postinjection by […]; assay type: ADME, organism-based, Bone element; conditions: in vivo, 0.5 h; outline: as §1
[15] = system: Bone; experiment: Drug uptake in Sprague-Dawley rat bone at 25 to 35 uCi, iv after 1 hr postinjection by […]; assay type: ADME, organism-based, Bone element; conditions: in vivo; outline: as §1
[16] = system: Kidney; experiment: Drug uptake in Sprague-Dawley rat kidney at 25 to 35 uCi, iv after 30 mins postinjection by […]; assay type: ADME, organism-based; conditions: in vivo, 0.5 h; outline: as §1
[17] = system: Brain; experiment: Drug uptake in Sprague-Dawley rat brain at 25 to 35 uCi, iv after 30 mins postinjection by […]; assay type: ADME, organism-based; conditions: in vivo, 0.5 h; outline: as §1
[18] = system: Blood; experiment: Drug uptake in Sprague-Dawley rat blood at 25 to 35 uCi, iv after 1 hr postinjection by […]; assay type: ADME, organism-based; conditions: in vivo; outline: as §1
[19] = system: Muscle tissue; experiment: Drug uptake in Sprague-Dawley rat muscle at 25 to 35 uCi, iv after 5 mins postinjection by […]; assay type: ADME, organism-based; conditions: in vivo; outline: as §1
[20] = system: Bone; experiment: Drug uptake in Sprague-Dawley rat bone at 25 to 35 uCi, iv after 5 mins postinjection by […]; assay type: ADME, organism-based, Bone element; conditions: in vivo; outline: as §1
[21] = Drug uptake in Sprague-Dawley rat fat at 25 to 35 uCi, iv after 2 hrs postinjection by […]; assay type: ADME, organism-based, Adipose tissue; conditions: in vivo; outline: as §1
[22] = system: Lung; experiment: Drug uptake in Sprague-Dawley rat lung at 25 to 35 uCi, iv after 30 mins postinjection by […]; assay type: ADME, organism-based; conditions: in vivo, 0.5 h; outline: as §1
[23] = system: Heart; experiment: Drug uptake in Sprague-Dawley rat heart at 25 to 35 uCi, iv after 30 mins postinjection by […]; assay type: ADME, organism-based; conditions: in vivo, 0.5 h; outline: as §1
[24] = system: Blood; experiment: Drug uptake in Sprague-Dawley rat blood at 25 to 35 uCi, iv after 5 mins postinjection by […]; assay type: ADME, organism-based; conditions: in vivo; outline: as §1
[25] = system: Liver; experiment: Drug uptake in Sprague-Dawley rat liver at 25 to 35 uCi, iv after 1 hr postinjection by […]; assay type: ADME, organism-based; conditions: in vivo; outline: as §1
[26] = system: Brain; experiment: Drug uptake in Sprague-Dawley rat brain at 25 to 35 uCi, iv after 5 mins postinjection by […]; assay type: ADME, organism-based; conditions: in vivo; outline: as §1
[27] = system: Liver; experiment: Drug uptake in Sprague-Dawley rat liver at 25 to 35 uCi, iv after 2 hrs postinjection by […]; assay type: ADME, organism-based; conditions: in vivo; outline: as §1
[28] = system: Liver; experiment: Drug uptake in Sprague-Dawley rat liver at 25 to 35 uCi, iv after 5 mins postinjection by […]; assay type: ADME, organism-based; conditions: in vivo; outline: as §1
[29] = system: Kidney; experiment: Drug uptake in Sprague-Dawley rat kidney at 25 to 35 uCi, iv after 1 hr postinjection by […]; assay type: ADME, organism-based; conditions: in vivo; outline: as §1
[30] = system: Heart; experiment: Drug uptake in Sprague-Dawley rat heart at 25 to 35 uCi, iv after 2 hrs postinjection by […]; assay type: ADME, organism-based; conditions: in vivo; outline: as §1
[31] = Drug uptake in Sprague-Dawley rat fat at 25 to 35 uCi, iv after 5 mins postinjection by […]; assay type: ADME, organism-based, Adipose tissue; conditions: in vivo; outline: as §1
[32] = system: Heart; experiment: Drug uptake in Sprague-Dawley rat heart at 25 to 35 uCi, iv after 5 mins postinjection by […]; assay type: ADME, organism-based; conditions: in vivo; outline: as §1
[33] = system: Muscle tissue; experiment: Drug uptake in Sprague-Dawley rat muscle at 25 to 35 uCi, iv after 30 mins postinjection by […]; assay type: ADME, organism-based; conditions: in vivo, 0.5 h; outline: as §1
[34] = system: Muscle tissue; experiment: Drug uptake in Sprague-Dawley rat muscle at 25 to 35 uCi, iv after 1 hr postinjection by […]; assay type: ADME, organism-based; conditions: in vivo; outline: as §1
[35] = system: Brain; experiment: Drug uptake in Sprague-Dawley rat brain at 25 to 35 uCi, iv after 1 hr postinjection by […]; assay type: ADME, organism-based; conditions: in vivo; outline: as §1
[36] = system: Blood; experiment: Drug uptake in Sprague-Dawley rat blood at 25 to 35 uCi, iv after 30 mins postinjection by […]; assay type: ADME, organism-based; conditions: in vivo, 0.5 h; outline: as §1
[37] = molecular target: Sigma non-opioid intracellular receptor 1 (Cavia porcellus, UniProt Q60492); experiment: Displacement of [3H](+)-pentazocine from sigma1 receptor in guinea pig brain membrane by liquid scintillation counting; assay type: cell membranes
Sequence of Sigma non-opioid intracellular receptor 1 (Q60492 whole entry): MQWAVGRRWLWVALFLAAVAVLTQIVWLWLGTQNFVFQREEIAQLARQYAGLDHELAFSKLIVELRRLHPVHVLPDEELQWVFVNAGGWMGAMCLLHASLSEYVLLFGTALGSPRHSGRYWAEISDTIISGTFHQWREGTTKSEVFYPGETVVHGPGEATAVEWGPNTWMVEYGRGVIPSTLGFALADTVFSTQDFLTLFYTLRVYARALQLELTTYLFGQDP

[38] = molecular target: T1, Vesicular acetylcholine transporter (Homo sapiens, UniProt Q16572); experiment: Displacement of [3H]vesamicol from human vesicular acetylcholine transporter expressed in rat PC12 cells by liquid scintillation spectrometry; assay type: cell-based, PC-12
T1 sequence (Q16572 whole entry): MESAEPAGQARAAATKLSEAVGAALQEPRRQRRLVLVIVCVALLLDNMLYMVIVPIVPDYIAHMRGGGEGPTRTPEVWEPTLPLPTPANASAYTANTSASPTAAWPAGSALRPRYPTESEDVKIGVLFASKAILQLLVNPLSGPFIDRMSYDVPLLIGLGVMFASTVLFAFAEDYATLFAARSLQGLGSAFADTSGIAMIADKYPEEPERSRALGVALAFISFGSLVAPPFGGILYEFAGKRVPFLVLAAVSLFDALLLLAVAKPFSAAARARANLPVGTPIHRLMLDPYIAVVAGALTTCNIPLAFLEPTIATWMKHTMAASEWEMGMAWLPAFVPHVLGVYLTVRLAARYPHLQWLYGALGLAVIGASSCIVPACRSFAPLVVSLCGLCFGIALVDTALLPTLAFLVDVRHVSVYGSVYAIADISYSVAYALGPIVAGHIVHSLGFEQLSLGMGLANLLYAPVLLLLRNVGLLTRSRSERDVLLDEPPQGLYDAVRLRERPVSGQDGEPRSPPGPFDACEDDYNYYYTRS

[39] = system: Blood; experiment: Drug uptake in Sprague-Dawley rat blood at 25 to 35 uCi, iv after 2 hrs postinjection by […]; assay type: ADME, organism-based; conditions: in vivo; outline: as §1

SMILES	Ki [1] [µM]	Drug uptake [2] [% ID/g]	Drug uptake [3] [% ID/g]	Drug uptake [4] [% ID/g]	Drug uptake [5] [% ID/g]	Drug uptake [6] [% ID/g]	Drug uptake [7] [% ID/g]	Drug uptake [8] [% ID/g]	Drug uptake [9] [% ID/g]	Drug uptake [10] [% ID/g]	Drug uptake [11] [% ID/g]	Drug uptake [12] [% ID/g]	Drug uptake [13] [% ID/g]	Drug uptake [14] [% ID/g]	Drug uptake [15] [% ID/g]	Drug uptake [16] [% ID/g]	Drug uptake [17] [% ID/g]	Drug uptake [18] [% ID/g]	Drug uptake [19] [% ID/g]	Drug uptake [20] [% ID/g]	further results
O=C(c1ccc(F)cc1)C1CCN([C@@H]2Cc3ccccc3C[C@H]2O)CC1 (stereo in doubt; (-)-9e)	0.319	–	–	–	–	–	–	–	–	–	–	–	–	–	–	–	–	–	–	–	–
O=C(c1ccc([18F])cc1)C1CCN([C@@H]2Cc3ccccc3C[C@H]2O)CC1 (racemic)	–	0.177	0.094	0.346	0.739	0.853	0.223	1.504	0.059	0.196	1.389	1.644	0.047	0.445	0.623	1.042	0.153	0.043	0.079	0.307	Drug uptake [21]: 0.173 % ID/g; Drug uptake [22]: 0.553 % ID/g; Drug uptake [23]: 0.141 % ID/g; Drug uptake [24]: 0.122 % ID/g; Drug uptake [25]: 1.402 % ID/g; Drug uptake [26]: 0.606 % ID/g; Drug uptake [27]: 1.188 % ID/g; Drug uptake [28]: 1.939 % ID/g; Drug uptake [29]: 0.99 % ID/g; Drug uptake [30]: 0.056 % ID/g; Drug uptake [31]: 0.088 % ID/g; Drug uptake [32]: 0.328 % ID/g; Drug uptake [33]: 0.071 % ID/g; Drug uptake [34]: 0.076 % ID/g; Drug uptake [35]: 0.095 % ID/g; Drug uptake [36]: 0.071 % ID/g
O[C@@H]1C[C@H](OCc2ccc(F)cc2)CC[C@H]1N1CCC(c2ccccc2)CC1	0.0158	–	–	–	–	–	–	–	–	–	–	–	–	–	–	–	–	–	–	–	Ki [37]: 0.0213 µM; Ki [38]: 0.33 µM
O=C(c1ccc([18F])cc1)C1CCN([C@@H]2Cc3ccccc3C[C@H]2O)CC1 (stereo in doubt; (+))	–	0.108	0.051	0.188	0.532	0.194	0.112	1.239	0.022	0.154	0.904	0.791	0.022	0.277	0.399	0.416	0.071	0.048	0.047	0.187	Drug uptake [21]: 0.15 % ID/g; Drug uptake [39]: 0.027 % ID/g; Drug uptake [22]: 0.332 % ID/g; Drug uptake [23]: 0.094 % ID/g; Drug uptake [24]: 0.136 % ID/g; Drug uptake [25]: 0.814 % ID/g; Drug uptake [26]: 0.35 % ID/g; Drug uptake [27]: 0.692 % ID/g; Drug uptake [28]: 1.849 % ID/g; Drug uptake [29]: 0.291 % ID/g; Drug uptake [30]: 0.031 % ID/g; Drug uptake [31]: 0.052 % ID/g; Drug uptake [32]: 0.194 % ID/g; Drug uptake [33]: 0.051 % ID/g; Drug uptake [34]: 0.034 % ID/g; Drug uptake [35]: 0.041 % ID/g; Drug uptake [36]: 0.087 % ID/g
